This is one part of a sample in which hits are shown more often than they occur.
Lipid droplet: inhibitors of hepatocyte lipid droplet formation, primary screen, imaging, high-throughput imaging, BODIPY stain | AML12 mouse hepatocytes, oleate lipid droplets | inhibition, % at 6.5 µM | 0.4% of 240,000 active;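 active = lipid droplet intensity inhibited by at least 50%, with more than 500 cells counted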
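Material – AML12 mouse liver cells · Also added – oleate loading, 100 µM · Compound dosing – 6.5 µM single-point dosing · Times – overnight treatment with compound plus oleate · Measured by – fluorescence imaging, 20x objective, two fields per well · Read-out – percent inhibition of filter-corrected integrated lipid droplet intensity per well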
T cruzi inh: inhibitors of intracellular T. cruzi growth, primary screen, luminescence, NIH3T3 host cells; T. cruzi beta-gal in NIH3T3, 90 h; inhibition, % (test concentration not listed); 1.4% of 300,000 active;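 active = mean inhibition across valid replicates above about 55%, limit read from the data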;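 note: signal also drops with host cell toxicity which is not excluded here; 0% = plate median of DMSO wells and 100% = zero luminescence signal; higher percent means less beta-gal luminescence so fewer parasites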
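Incubation – ≥90 h infection period, 3 h prior cell attachment · System – NIH/3T3 fibroblasts plus reporter T. cruzi · Doses – compound pinned at 50 nL/well, DMSO · Read-out basis – percent inhibition of parasite-derived β-gal signal · Signal – luminescent β-galactosidase signal after 60 min lysis · Also added – 5000 T. cruzi trypomastigotes/well · Medium – Low-serum DMEM with 2% FBS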
L major viab: Leishmania major promastigote growth inhibition, primary screen | Leishmania major promastigotes, resazurin fluorescence viability | inhibition, % at 10 µM | 9% of 200,000 active | AID 1063, 2008; in the data active = inhibition above about 50%;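 note: promastigotes grown with compound for 44 hours at 28 °C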
DTT redox prof: compounds producing H2O2 with reducing agent – biochemical, NIH compound library profiling, artefact control for MLSCN library redox annotation, primary screen | 0.03% of 200,000 active | activation, % at 10 µM | AID 878, 2007 | DTT-dependent redox cycling H2O2, phenol red/HRP absorbance; 100% = 100 µM peroxide control, 0% = buffer;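 active = activation of at least 50% relative to the plate's high and low controls in the primary single-dose screen; inactive = activation below 50%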;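 note: compound incubated with DTT at 0.8 mM final as the reducing agent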
MPTP inh: mitochondrial permeability transition pore inhibitors, primary screen, biochemical, isolated mouse mitochondria, absorbance; inhibition, % at 10 µM; 1.4% of 360,000 active; Ca2+ swelling absorbance, 30 min;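 active = inhibition of 50% or more, scaled per plate between neutral and stimulator controls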;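 note: 0% = DMSO wells given calcium and 100% = 1 mM EGTA wells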
Numbers without * were called inactive.

`Cc1ccc(S(=O)(=O)c2c(COC(=O)c3ccccc3Cl)c(-c3ccccc3)nn2C)cc1` gave Lipid droplet 5.9, T cruzi inh 25.9, L major viab 61.5*, DTT redox prof 0.5 and MPTP inh 0.6.
`CC(NS(=O)(=O)c1ccc(CCC(=O)NCc2cccnc2)cc1)c1ccccc1` (stereo unspecified) gave Lipid droplet 0.3, T cruzi inh -11.9, L major viab 73.6*, DTT redox prof -0.1 and MPTP inh 2.1.
Screening COc1cccc(C(=O)Nc2c[nH]c(=O)[nH]c2=O)c1 returned Lipid droplet -9.3, T cruzi inh -4.0 and MPTP inh 1.7.
Screening CCOC(=O)C(=O)N=Nc1c(O)n(C)c2ccccc12 returned Lipid droplet 4.9, T cruzi inh -15.1, L major viab -3.3, DTT redox prof 0.5 and MPTP inh 3.9.
Screening Cn1c(Cc2ccc3c(c2)OCO3)nnc1SCC(=O)NC1CCCC1 returned Lipid droplet -4.4, T cruzi inh 4.3, L major viab 1.3 and DTT redox prof -0.9.
Screening CN(C)C(=O)c1cc(C(=O)c2ccc(C(F)(F)F)cc2)c[nH]1 returned T cruzi inh -14.9 and MPTP inh 0.7.
`O=C(N/N=C/c1ccc([N+](=O)[O-])s1)c1cccnc1` gave Lipid droplet -18.2, T cruzi inh 70.6*, L major viab 100.4*, DTT redox prof 0.5 and MPTP inh 1.4.
CC1=NN(c2ccc(C)cc2C)C(=O)C1C(c1cccc(O)c1)C1C(=O)N(c2ccc(C)cc2C)N=C1C (stereo unspecified) was read as Lipid droplet 0.5, T cruzi inh -11.8, L major viab 55.5*, DTT redox prof 0.7 and MPTP inh 1.6.
`O=C(/C=C/c1cccnc1)c1cccc(O)c1` gave Lipid droplet -0.6, T cruzi inh -3.1 and MPTP inh 0.2.
O=C(Nc1nccs1)c1cc(-c2ccccc2)nc2ccccc12 was read as Lipid droplet 11.0, T cruzi inh 11.8, L major viab 89.8* and MPTP inh -5.4.
For COc1ccc(NC(=O)NCc2ccccn2)c(OC)c1 the results were Lipid droplet 0.2, T cruzi inh -14.9 and MPTP inh -0.8.
CCC1(c2ccccc2)NC(=O)N(CC(=O)N2CC(=O)Nc3ccccc32)C1=O (stereo unspecified) was read as MPTP inh 0.6.
For Cc1ccccc1NC(=O)CN1C(=O)N/C(=C\c2ccccc2OCc2ccc(C(=O)O)cc2)C1=O the results were Lipid droplet -1.7, T cruzi inh -9.7 and MPTP inh 0.1.
For CCc1cccc(C)c1NC(=S)NCc1ccc2[nH]c(C)cc2c1 the results were Lipid droplet -40.7, T cruzi inh 24.2, L major viab 93.0*, DTT redox prof 1.1 and MPTP inh 1.3.
For CC1CC(NC(=O)CCn2c(=O)oc3ccccc32)CC(C)(C)C1 (stereo unspecified) the results were Lipid droplet 3.0, L major viab 99.4*, DTT redox prof -1.9 and MPTP inh -0.1.
CCOC(=O)N1CCN(C(=S)Nc2ccc(C)c(C)c2)CC1 was read as Lipid droplet 4.0, T cruzi inh -12.5, L major viab -3.8, DTT redox prof 0.0 and MPTP inh 0.0.
For CN1CCN(C(=O)CCc2ccc(S(=O)(=O)NC3CCCCC3)cc2)CC1 the results were Lipid droplet -16.1, T cruzi inh 58.9*, L major viab 3.8, DTT redox prof -0.4 and MPTP inh -0.4.
For O=C1C=C(Nc2ccc(Cl)cc2)CC(c2ccc(Cl)cc2)C1 (stereo unspecified) the results were Lipid droplet -2.8, T cruzi inh 21.1, L major viab 56.0*, DTT redox prof -6.2 and MPTP inh 33.1.
Screening COc1ccccc1CNC(=O)COC(=O)C1CCN(S(=O)(=O)c2ccc(C)c(C)c2)CC1 returned T cruzi inh -6.0 and MPTP inh -0.8.
`Cc1ccc(/C(O)=C2/C(=O)C(=O)N(c3ccccn3)C2c2cccc([N+](=O)[O-])c2)cc1` (stereo unspecified) gave Lipid droplet -23.2, T cruzi inh 1.6 and MPTP inh 1.9.
`COc1ccc(Cl)cc1/C=N/NC(=O)c1c(-c2ccccc2)noc1C` gave Lipid droplet -4.8, T cruzi inh -5.4 and MPTP inh 2.2.
Screening COc1ccc2cc3cc(C(=O)Nc4ccc5c(c4)OCO5)oc3nc2c1 returned T cruzi inh 2.7, L major viab 99.7*, DTT redox prof 1.3 and MPTP inh 1.4.
`CCC(C)(C)C1CCC(=NNC(=S)Nc2ccccc2)CC1` (stereo unspecified) gave Lipid droplet 13.0, T cruzi inh 1.2, L major viab 1.0, DTT redox prof -0.7 and MPTP inh -0.3.
`Cc1ccc(C)c2[nH]c(=O)c(CN(CC3CCCO3)C(=S)NCc3ccco3)cc12` (stereo unspecified) gave Lipid droplet -3.4, T cruzi inh 25.0 and MPTP inh -0.6.
COc1cc(C(=O)NNC(=S)NC(=O)c2ccccc2C)cc(OC)c1OC was read as Lipid droplet -6.9, T cruzi inh -4.8, L major viab -13.7, DTT redox prof -0.4 and MPTP inh 2.3.
Screening Nn1cnnc1N/N=C/c1ccc(Cl)c([N+](=O)[O-])c1 returned Lipid droplet -19.1, T cruzi inh 8.5, L major viab 53.9*, DTT redox prof 0.1 and MPTP inh -0.3.
`O=C(CSc1nc2cc(Cl)ccc2o1)NC1CC1` gave MPTP inh -0.4.
`COC(=O)c1ccc(CSc2nc3c(c(=O)n2-c2ccc(F)cc2)SCC3)o1` gave Lipid droplet -17.4, T cruzi inh 21.4, L major viab 100.1*, DTT redox prof 2.1 and MPTP inh 1.9.
`S=C(Nc1cccc(Cl)c1)N1CCN(Cc2ccccc2)CC1` gave Lipid droplet -3.0, T cruzi inh -60.8, L major viab 23.4, DTT redox prof -0.8 and MPTP inh 0.7.
CNC(=O)c1ccsc1NC(=O)CS(=O)(=O)c1ccc(Cl)cc1 was read as Lipid droplet -31.4, T cruzi inh -8.2 and MPTP inh 0.7.
Screening O=[N+]([O-])c1cc(S(=O)(=O)C(F)(F)F)ccc1Sc1nc2ccccc2s1 returned T cruzi inh 48.3, L major viab 100.6*, DTT redox prof 6.2 and MPTP inh -5.6.
For CCOC(=O)C1(C)CCCN1C(=O)c1ccc(F)c(Cl)c1 (stereo unspecified) the results were MPTP inh 0.8.
For Cc1ccc(CN2CCN(CCCn3cccn3)CC2CCO)cc1 (stereo unspecified) the results were Lipid droplet -8.7, T cruzi inh 26.1, L major viab 10.1, DTT redox prof -1.2 and MPTP inh -0.7.
`CC1Cc2ccccc2N1C(=O)CSc1nnc(N)s1` (stereo unspecified) gave Lipid droplet -1.5, T cruzi inh -5.1 and MPTP inh 0.3.

Screening results as filed in PubChem.
